In the library only some 2.8% were active in any assay of this set; here they are far more common.
T cell HTS = T cell immune modulators affecting CD8 T cell-vesicle binding. AID 2052. 0.068% of 330,000 active. response (vesicle binding), % at 7 µM. 2C CD8+ T cell-vesicle binding, flow cytometry; stronger effect = lower value;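 active means response, share of CD8 T cells binding vesicles, and their 90th percentile fluorescence all below set limits, cut at about 80% in these data, passing the limit was not always enough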;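 further: values below 100% mean blocked vesicle binding to the CD8+ T cells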
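Also added: QL9-peptide-loaded Drosophila micro-vesicles bearing Ld, ICAM-1 and B7-1; Test system: purified 2C TCR transgenic mouse naive CD8+ T cells; Measured by: cytometric PE anti-B7-1 and Alexa647 anti-CD8 signals after 1% paraformaldehyde fixation; Timing: binding step 1.5 h, 37 °C, antibody labelling 20 min, ice.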
Rtt109 Vps75 = inhibitors of Candida albicans Rtt109/Vps75 histone acetyltransferase; 0.16% of 330,000 active; Q5AAJ8; inhibition, % at 34.9 µM; AID 540336; purified Rtt109/Vps75, ThioGlo CoA-SH fluorescence, 4 h;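 active means inhibition of at least 50% in every replicate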
NR3A LBD binder = modulators (binders) of human NR3A ligand-binding domain; NR3A LBD differential scanning fluorimetry, Tm shift; 0% = protein alone, 100% = glycine-bound protein; Tm shift relative to glycine control, % at 25 µM; 2.5% of 340,000 active; AID 1259313;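 active means melting temperature shift of at least 10% of the positive control shift, at one fixed dose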
GASC-1 inh = human JMJD2C demethylase inhibition; 0.069% of 330,000 active; Q9H3R0; inhibition, % at 2.35 µM; GST-JMJD2C(1-420) H3K9me3 demethylation, DELFIA europium;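 active means more than half of a compound's replicate wells show inhibition beyond 50%, single wells judged on their own value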;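 further: signal counts dimethyl H3K9 product captured on neutravidin plate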
Target sequence (Q9H3R0 1-420 limits assumed): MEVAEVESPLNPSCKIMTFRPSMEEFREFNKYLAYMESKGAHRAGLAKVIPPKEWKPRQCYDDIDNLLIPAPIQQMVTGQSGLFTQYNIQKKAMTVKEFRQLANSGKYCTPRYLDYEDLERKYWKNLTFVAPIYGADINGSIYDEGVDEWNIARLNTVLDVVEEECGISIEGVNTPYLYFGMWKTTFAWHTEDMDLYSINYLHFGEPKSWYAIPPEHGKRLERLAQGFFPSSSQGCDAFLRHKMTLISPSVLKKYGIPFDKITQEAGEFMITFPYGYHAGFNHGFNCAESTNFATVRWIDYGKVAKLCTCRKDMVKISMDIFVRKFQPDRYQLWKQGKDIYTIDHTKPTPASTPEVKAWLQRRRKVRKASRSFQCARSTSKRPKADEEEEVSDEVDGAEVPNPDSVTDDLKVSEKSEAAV
Each line names hits and unclear results; the compound was inactive in the other large screens.

CCc1nnc(NC(=O)CN2CCOCC2)s1	NR3A LBD binder 14
COc1ccc(S(=O)(=O)Nc2cccc3c2O[C@@H](CN(C)Cc2ccc(C(=O)O)cc2)[C@@H](C)CN([C@H](C)CO)C3=O)cc1	none
CC(C)C[C@H]1CNC(=S)N1CC1CCCN1C[C@H](Cc1ccc(O)cc1)N1C[C@H](Cc2ccccc2)N(CC2CCCCCC2)C1=S (stereo not given in full)	none (no result: T cell HTS, GASC-1 inh)
Cc1ccc(NC(=O)c2cc3ccccc3oc2=N)cc1	none (no result: T cell HTS)
O=C(O)c1ccccc1C(=O)Nc1cccc([N+](=O)[O-])c1	none
O=S(=O)(N/N=C\c1cn(-c2ccccc2)nc1-c1ccccc1)c1ccccc1	NR3A LBD binder 20 (no result: Rtt109 Vps75)
CC[C@@]1(C(=O)OC)N[C@H](CN(C)C(=O)Nc2ccc(Cl)cc2)[C@@H]2C(=O)N(Cc3ccccc3)C(=O)[C@@H]21	none
CCCCN(C(=O)c1ccc(N2CCCC2=O)cc1)c1c(N)n(CCC)c(=O)[nH]c1=O	none
Cc1ccc(C(=O)c2c3ccc([N+](=O)[O-])cc3[n+]([O-])n2CCC(N)=O)cc1	none
CC(C)(C)CC(C)(C)SSc1n[nH]c(=S)s1	none (no result: T cell HTS, GASC-1 inh)
CC(C)OP(=O)(OC(C)C)C(Nc1ccccc1)c1ccc2c(c1)OCO2 (stereo not given)	NR3A LBD binder 11.9
COc1cnn(-c2ccc(Br)cc2)c(=O)c1SCc1ccccc1	NR3A LBD binder 15.4
CC(=O)Oc1cccc(/C=C2\Sc3ccccc3C2=O)c1	NR3A LBD binder 17.0
Cc1nn(C2CCS(=O)(=O)C2)c2nc(C3CC3)cc(C(=O)Nc3cccc(C#N)c3)c12 (stereo not given)	none (no result: T cell HTS, GASC-1 inh)
O=c1nc(Nc2ccc(Br)cc2)sc2ccc([N+](=O)[O-])cc12	NR3A LBD binder 13
C=C(C)COc1ccc(-c2n[nH]c(C)c2-c2ccc(OC)cc2)c(O)c1	NR3A LBD binder 12
CC(C)N(C(=O)/C=C/c1cccc([N+](=O)[O-])c1)C(C)C	none
COc1ccc(/C(C)=N\NS(C)(=O)=O)c(OC)c1	none
CC(C)(C)c1ccc(Cn2nnc3c(=O)[nH]c(C4CCN(C(=O)c5ccco5)CC4)nc32)cc1	none (no result: T cell HTS)
C[C@H]1CN([C@@H](C)CO)C(=O)Cc2cc(NC(=O)Nc3ccccc3)ccc2O[C@H]1CN(C)Cc1ccccc1	Rtt109 Vps75 inconclusive (no result: T cell HTS, GASC-1 inh)
O=C(NCCSc1ccc(Br)cc1)c1ccc2nc[nH]c2c1	none
O=C1CNC(=S)N1c1nc2ccccc2s1	none
COc1cc(OC)cc(C(=O)Nc2ccc(-c3nc4ccccc4o3)cc2)c1	NR3A LBD binder 20
CCN(C(=O)COC(=O)c1nc(Cl)ccc1Cl)c1c(N)n(Cc2ccccc2)c(=O)[nH]c1=O	none (no result: T cell HTS, GASC-1 inh)
Cc1ncc(N=Nc2ccccc2Cl)c(-c2ccccc2)n1	NR3A LBD binder 16.8
O=C(NCc1cccnc1)c1cccc(S(=O)(=O)Nc2cccc(Cl)c2)c1	none
Nc1nc(=S)c2[nH]cnc2[nH]1	none (no result: GASC-1 inh)
CN(C(=O)C1CCCCC1)C1(C)CCS(=O)(=O)C1 (stereo not given)	GASC-1 inh inconclusive
O=C(NNC(=O)c1ccc2ccccc2c1)c1cccc(Cl)c1	none (no result: T cell HTS, GASC-1 inh)
O=C(/C=C/c1cccc([N+](=O)[O-])c1)Nc1ccccn1	none
Cc1ccc(C2=CC(c3ccc(C)cc3)n3ncnc3N2)cc1 (stereo not given)	none
c1ccc(CNc2nc(-c3ccccc3)nc3ccccc23)cc1	NR3A LBD binder 10
O=C(Nc1cccc(S(=O)(=O)NC2=NCCC2)c1)c1ccccc1OC(F)F	none
COc1ccc(C(C)(C)C)cc1NC(=O)CCc1c(C)noc1C	none
C#CCOCCOCCOCCNc1nc(N2CCN(C(=O)CCCCCCCCCCNC(=O)[C@@H](CCSC)n3cc(CCO)nn3)CC2)nc(N2CCN(C(=O)CCCCCCCCCCNC(=O)[C@H](CCSC)n3cc(CCO)nn3)CC2)n1	none
CC(C)c1ccc(-c2cc(C(=O)N3N=C(C(F)F)CC3(O)C(F)F)c3ccccc3n2)cc1 (stereo not given)	NR3A LBD binder 35
CCOC(=O)c1ccc(NC(=O)C(=O)NCc2ccncc2)cc1	none
N/C(=N\c1nc2ccccc2o1)NC(=O)/C=C/c1ccccc1	NR3A LBD binder 22
Cc1noc(C)c1S(=O)(=O)N1CCN(c2ccccc2Cl)CC1	none (no result: T cell HTS, GASC-1 inh)
COC(=O)[C@H](CC(C)C)NC(=O)Cn1cnc(C(=O)Nc2ccc(C)c(C)c2)n1	none (no result: T cell HTS, GASC-1 inh)
COc1cccc(Cn2cc(N)cn2)c1	none
O=C(N/N=C/c1cc(Br)cc([N+](=O)[O-])c1O)c1ccc(NC(=O)c2ccc(F)cc2)cc1	NR3A LBD binder 18
CC(C)C(=O)N1CCN(c2ccccc2NC(=O)c2cc([N+](=O)[O-])ccc2N2CCOCC2)CC1	none
COc1cc(SC)ccc1C(=O)NCCOc1ccc(C)c(C)c1	NR3A LBD binder 16
CCOc1ccc(S(=O)(=O)N2CCC(C(=O)NC3CCCCC3)CC2)cc1	none
Cc1cc2c(c(CO)c1CCO)C(=O)[C@@H](C)[C@@H]2O	none
COCCNC(=S)N/N=C(\C)c1cccc(C(F)(F)F)c1	NR3A LBD binder 51.6
CCC(=O)Nc1ccc(/C(C)=N\NC(=O)c2ccc(OC)cc2)cc1	NR3A LBD binder 19.5
CCOc1ccc(NC(=O)CN(C)C(=O)Cc2c[nH]c3ccccc23)cc1OCC	none
CCN1CC(c2ccccc2)C(c2ccc(Cl)cc2)=N1 (stereo not given)	NR3A LBD binder 11.6
Cc1ccc(NC(=O)/C(=C\c2cccc([N+](=O)[O-])c2)NC(=O)c2cccs2)cc1	none
CCOc1ccc(/C=C(\C(=O)O)c2ccc(S(=O)(=O)N3CCOCC3)s2)cc1OC	NR3A LBD binder 12
O=C(CSc1n[nH]c(-c2ccccc2)n1)c1ccc(O)c(O)c1	NR3A LBD binder 12
O=C(COC(=O)c1ccccc1OC(F)F)Nc1ccc2[nH]c(=O)[nH]c2c1	none
COc1ccc(-c2cc(C(=O)Nc3cc(OC)cc(C(=O)Nc4cccc(C(F)(F)F)c4)c3)[nH]n2)cc1	NR3A LBD binder 29
CCOc1ccc(NC(=O)CC2C(=O)N(C)C(=S)N2Cc2ccc3c(c2)OCO3)cc1 (stereo not given)	NR3A LBD binder 12.2
O=C(CSc1ccc(-c2nc3ccccc3[nH]2)cn1)Nc1ccc2c(c1)OCCO2	NR3A LBD binder 29
CCCc1cc(=O)[nH]c(SCC(=O)Nc2nc(-c3ccccc3)cs2)n1	none
CCNC(=O)N1C(=O)C2(OCCO2)c2ccccc21	none
O=C(Nc1cccc(NC(=O)c2ccccc2)n1)c1ccccc1	none
CCCCOc1ccc(-c2c(C#N)c(N)nc(SCC(N)=O)c2C#N)cc1	NR3A LBD binder 17.0
CCOc1ccccc1Nc1ccnc2cc(Cl)ccc12	NR3A LBD binder 228
NS(=O)(=O)c1ccc(NC(=S)N2CCN(Cc3ccc(Cl)c(Cl)c3)CC2)cc1	NR3A LBD binder 25
CCNc1nc(Cl)nc(-c2cn(-c3ccccc3)c3ccccc23)n1	NR3A LBD binder 12
COc1ccc(C2c3ccc4ccccc4c3Oc3ncn(CCN(C)C)c(=N)c32)cc1 (stereo not given)	none
Cc1ccc(NC(=O)c2ccc(N3C(=O)C4CC=C(Cl)CC4C3=O)cc2)cc1 (stereo not given)	NR3A LBD binder 26
Cc1nc2ccc(NC(=O)c3nn(C(C)C)c(=O)c4ccccc34)cc2s1	NR3A LBD binder 17
CCCc1[nH]nc2c1C(c1cccnc1)C(C#N)=C(N)O2 (stereo not given)	none
CCOc1ccc(S(=O)(=O)N2CCOCC2)cc1NC(=O)CSCC(=O)Nc1ccc(C)cc1	NR3A LBD binder 11.1

Assay outcomes from PubChem.
